Results from article PMC9810445 (Biomolecules & Therapeutics, 2022).

Biological target: T1, CYP6A8 (Drosophila melanogaster, UniProt Q27593)
T1 sequence (Q27593 1-506): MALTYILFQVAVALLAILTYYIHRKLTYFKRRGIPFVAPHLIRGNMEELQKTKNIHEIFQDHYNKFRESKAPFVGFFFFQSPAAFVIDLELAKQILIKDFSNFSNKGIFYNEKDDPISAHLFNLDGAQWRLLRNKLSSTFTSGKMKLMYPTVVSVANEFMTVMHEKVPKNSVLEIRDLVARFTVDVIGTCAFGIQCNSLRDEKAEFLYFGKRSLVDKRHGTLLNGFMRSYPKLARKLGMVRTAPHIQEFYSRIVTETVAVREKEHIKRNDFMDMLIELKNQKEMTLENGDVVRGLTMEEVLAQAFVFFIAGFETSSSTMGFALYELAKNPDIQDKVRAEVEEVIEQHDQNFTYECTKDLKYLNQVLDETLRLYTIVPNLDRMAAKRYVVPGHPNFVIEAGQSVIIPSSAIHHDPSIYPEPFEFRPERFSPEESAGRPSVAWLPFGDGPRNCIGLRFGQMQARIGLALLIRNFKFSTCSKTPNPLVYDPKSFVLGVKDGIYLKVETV
Assay: UV-visible spectral binding titration
Outline: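 Recombinant C-terminally His6-tagged CYP6A8 was expressed in E. coli from pCW and purified by Ni2+-NTA chromatography. Enzyme was diluted to 1 µM in 100 mM potassium phosphate (pH 7.6) and split between sample and reference cuvettes. Fatty acid was added stepwise and 350–500 nm difference spectra were recorded. Kd was derived by plotting the peak-to-trough absorbance difference against ligand concentration.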

Kd | SMILES
144 ± 20 µM | CCCCCCCCCC(=O)O [capric acid]
713 ± 46 µM | CCCCCCCC(=O)O [octanoic acid]
28 ± 4 µM | CCCCCCCCCCCC(=O)O [lauric acid]
